From ChEMBL document CHEMBL2086326, “Biological activity evaluation and structure-activity relationships analysis of ferulic acid and caffeic acid derivatives for anticancer” (Bioorg Med Chem Lett, 2012)

Columns and labels:
Assay type in all cases: functional, cell-based
NCI-H157 = assay: Cytotoxicity against human NCI-H157 cells after 72 hrs by alamar blue assay; conditions: NCI-H157, 72 h
Procedure, shortened: (§1)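 Cells seeded at 800–1000 per well (20–25 cells/µL) and left overnight to attach. Compounds were diluted serially from 10 mM DMSO stocks and tested at 8 final concentrations, 50 to 0.39 µM, in triplicate for 72 h. Vehicle control was 0.5% DMSO. Alamar blue was added to 10% final and fluorescence read after 4 h (ex 530, em 560 nm). Viability was expressed as percent of vehicle, and IC50 taken as 50% kill versus control.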

[1] = Cytotoxicity against human 292G cells after 72 hrs by alamar blue assay; procedure, shortened: as §1
[2] = Cytotoxicity against human SKBR cells after 72 hrs by alamar blue assay; procedure, shortened: as §1
NCI-H1299 = assay: Cytotoxicity against human NCI-H1299 cells after 72 hrs by alamar blue assay; conditions: NCI-H1299, 72 h; procedure, shortened: as §1
[3] = Cytotoxicity against human H266 cells after 72 hrs by alamar blue assay; conditions: H266, 72 h; procedure, shortened: as §1
A549 = assay: Cytotoxicity against human A549 cells after 72 hrs by alamar blue assay; conditions: A549, 72 h; procedure, shortened: as §1
LOX IMVI = assay: Cytotoxicity against human LOXIMVI cells after 72 hrs by alamar blue assay; procedure, shortened: as §1
NCI-H1792 = assay: Cytotoxicity against human NCI-H1792 cells after 72 hrs by alamar blue assay; conditions: NCI-H1792, 72 h; procedure, shortened: as §1
NCI-H460 = assay: Cytotoxicity against human H460 cells after 72 hrs by alamar blue assay; conditions: NCI-H460, 72 h; procedure, shortened: as §1
M14 = assay: Cytotoxicity against human M14 cells after 72 hrs by alamar blue assay; conditions: M14, 72 h; procedure, shortened: as §1
HOP-62 = assay: Cytotoxicity against human HOP62 cells after 72 hrs by alamar blue assay; conditions: HOP-62, 72 h; procedure, shortened: as §1
Calu-1 = assay: Cytotoxicity against human Calu1 cells after 72 hrs by alamar blue assay; conditions: Calu-1, 72 h; procedure, shortened: as §1
[4] = Cytotoxicity against human M4E cells after 72 hrs by alamar blue assay; procedure, shortened: as §1
HeLa = assay: Cytotoxicity against human HeLa cells after 72 hrs by alamar blue assay; procedure, shortened: as §1

## COc1cc(/C=C/C(=O)OC(C)CCOc2no[n+]([O-])c2S(=O)(=O)c2ccccc2)ccc1O (stereo unspecified)
NCI-H157
  IC50: 0.41 µM
[1]
  IC50: 1.77 µM
[2]
  IC50: 0.4 µM
NCI-H1299
  IC50: 0.41 µM
[3]
  IC50: 0.43 µM
A549
  IC50: 0.42 µM
LOX IMVI
  IC50: 0.41 µM
NCI-H1792
  IC50: 0.4 µM
NCI-H460
  IC50: 0.42 µM
M14
  IC50: 0.41 µM
HOP-62
  IC50: 0.42 µM
Calu-1
  IC50: 0.45 µM
[4]
  IC50: 1.18 µM
HeLa
  IC50: 0.4 µM

## COc1cc(/C=C/C(=O)OCCCCCCO[N+](=O)[O-])ccc1OCCCCCCO[N+](=O)[O-]
NCI-H157
  IC50: > 50 µM
[1]
  IC50: > 50 µM
[2]
  IC50: > 50 µM
NCI-H1299
  IC50: > 50 µM
[3]
  IC50: > 50 µM
A549
  IC50: > 50 µM
LOX IMVI
  IC50: > 50 µM
NCI-H1792
  IC50: > 50 µM
NCI-H460
  IC50: > 50 µM
M14
  IC50: > 50 µM
HOP-62
  IC50: > 50 µM
Calu-1
  IC50: 27.8 µM
[4]
  IC50: > 50 µM
HeLa
  IC50: > 50 µM

## O=C(/C=C/c1ccc(O)c(O)c1)OCCCO[N+](=O)[O-]
NCI-H157
  IC50: 4.34 µM
[1]
  IC50: 13.5 µM
[2]
  IC50: 5.77 µM
NCI-H1299
  IC50: 8.03 µM
[3]
  IC50: > 50 µM
A549
  IC50: 10.8 µM
LOX IMVI
  IC50: 18.9 µM
NCI-H1792
  IC50: 18.1 µM
NCI-H460
  IC50: 3.31 µM
M14
  IC50: 24.8 µM
HOP-62
  IC50: 10 µM
Calu-1
  IC50: 10.7 µM
[4]
  IC50: 20 µM
HeLa
  IC50: 3.11 µM

## O=C(/C=C/c1ccc(OCCCO[N+](=O)[O-])c(O)c1)OCCCO[N+](=O)[O-]
NCI-H157
  IC50: 5.71 µM
[1]
  IC50: 4.98 µM
[2]
  IC50: 4.81 µM
NCI-H1299
  IC50: > 50 µM
[3]
  IC50: > 50 µM
A549
  IC50: 0.69 µM
LOX IMVI
  IC50: 6.94 µM
NCI-H1792
  IC50: 6.61 µM
NCI-H460
  IC50: 9.58 µM
M14
  IC50: 8.96 µM
HOP-62
  IC50: 10 µM
Calu-1
  IC50: 12.5 µM
[4]
  IC50: 14.1 µM
HeLa
  IC50: > 50 µM

## CCCCOC(=O)/C=C/c1ccc(O)c(O)c1 [BUTYL CAFFEATE]
NCI-H157
  IC50: 2.62 µM
[1]
  IC50: 6.46 µM
[2]
  IC50: 2.17 µM
NCI-H1299
  IC50: 5.81 µM
[3]
  IC50: 11.3 µM
A549
  IC50: 3.51 µM
LOX IMVI
  IC50: 9.54 µM
NCI-H1792
  IC50: 5.75 µM
NCI-H460
  IC50: 5.62 µM
M14
  IC50: 11.1 µM
HOP-62
  IC50: 5.59 µM
Calu-1
  IC50: 11.7 µM
[4]
  IC50: 8.66 µM
HeLa
  IC50: 0.59 µM

## CCCOC(=O)/C=C/c1ccc(O)c(O)c1
NCI-H157
  IC50: 7.16 µM
[1]
  IC50: 7.58 µM
[2]
  IC50: 3.87 µM
NCI-H1299
  IC50: 5.85 µM
[3]
  IC50: 34.4 µM
A549
  IC50: 4.39 µM
LOX IMVI
  IC50: 7.5 µM
NCI-H1792
  IC50: 22.1 µM
NCI-H460
  IC50: 7.01 µM
M14
  IC50: 13.5 µM
HOP-62
  IC50: 7.81 µM
Calu-1
  IC50: 17.7 µM
[4]
  IC50: 12.4 µM
HeLa
  IC50: 1.51 µM

## O=C(/C=C/c1ccc(OCCCCCO[N+](=O)[O-])c(O)c1)OCCCCCO[N+](=O)[O-]
NCI-H157
  IC50: > 50 µM
[1]
  IC50: > 50 µM
[2]
  IC50: 2.71 µM
NCI-H1299
  IC50: > 50 µM
[3]
  IC50: > 50 µM
A549
  IC50: 0.45 µM
LOX IMVI
  IC50: 7.23 µM
NCI-H1792
  IC50: > 50 µM
NCI-H460
  IC50: > 50 µM
M14
  IC50: > 50 µM
HOP-62
  IC50: > 50 µM
Calu-1
  IC50: > 50 µM
[4]
  IC50: > 50 µM
HeLa
  IC50: 5.73 µM

## COc1cc(/C=C/C(=O)OCCCCCO[N+](=O)[O-])ccc1OCCCCCO[N+](=O)[O-]
NCI-H157
  IC50: > 50 µM
[1]
  IC50: > 50 µM
[2]
  IC50: > 50 µM
NCI-H1299
  IC50: > 50 µM
[3]
  IC50: > 50 µM
A549
  IC50: > 50 µM
LOX IMVI
  IC50: > 50 µM
NCI-H1792
  IC50: > 50 µM
NCI-H460
  IC50: > 50 µM
M14
  IC50: > 50 µM
HOP-62
  IC50: > 50 µM
Calu-1
  IC50: > 50 µM
[4]
  IC50: > 50 µM
HeLa
  IC50: > 50 µM

## COc1cc(/C=C/C(=O)OCCCCO[N+](=O)[O-])ccc1OCCCCO[N+](=O)[O-]
NCI-H157
  IC50: > 50 µM
[1]
  IC50: > 50 µM
[2]
  IC50: > 50 µM
NCI-H1299
  IC50: > 50 µM
[3]
  IC50: > 50 µM
A549
  IC50: > 50 µM
LOX IMVI
  IC50: > 50 µM
NCI-H1792
  IC50: > 50 µM
NCI-H460
  IC50: > 50 µM
M14
  IC50: > 50 µM
HOP-62
  IC50: > 50 µM
Calu-1
  IC50: > 50 µM
[4]
  IC50: > 50 µM
HeLa
  IC50: 0.74 µM
